FGF22 binding: FGF22 (human) thermal shift binding | Q9HCT0 | AID 651658 | activity (Tm shift, normalised), % at 9.99 µM | actives 1.5% (n = 340,000) | recombinant FGF22 thermal shift, SYPRO orange fluorescence; percent of sucrose octasulfate shift, DMSO zero;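 active = mean Tm shift, scaled 0 neutral to 100 positive control, at about 1.3% or above, every replicate too, limit read from the data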
Target sequence (Q9HCT0 whole entry, looked up): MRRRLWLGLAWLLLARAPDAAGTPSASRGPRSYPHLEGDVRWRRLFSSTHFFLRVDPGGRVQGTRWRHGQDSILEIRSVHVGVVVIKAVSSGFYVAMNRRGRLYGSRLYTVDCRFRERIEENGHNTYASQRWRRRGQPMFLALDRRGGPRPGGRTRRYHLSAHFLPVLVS
NR3A LBD binder: modulators (binders) of human NR3A ligand-binding domain; NR3A LBD differential scanning fluorimetry, Tm shift; 0% = protein alone, 100% = glycine-bound protein; Tm shift relative to glycine control, % at 25 µM; actives 2.5% (n = 340,000); AID 1259313;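 active = melting temperature shift of at least 10% of the positive control shift, at one fixed dose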
ZTA DNA inh: counter-screen for EBNA-1 inhibitors: inhibitors of Epstein-Barr virus ZTA; ZTA-DNA binding, fluorescence polarization; inhibition, % at 11 µM; actives 0.15% (n = 320,000); in the data active = inhibition above about 33%
Target sequence (P03206 whole entry, looked up): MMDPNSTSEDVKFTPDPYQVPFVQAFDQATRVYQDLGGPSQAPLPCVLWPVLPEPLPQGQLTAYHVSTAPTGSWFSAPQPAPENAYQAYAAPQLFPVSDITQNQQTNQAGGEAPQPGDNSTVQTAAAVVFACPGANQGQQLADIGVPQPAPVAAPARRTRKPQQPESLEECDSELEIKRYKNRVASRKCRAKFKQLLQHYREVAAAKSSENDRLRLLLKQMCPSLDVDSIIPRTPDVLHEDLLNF
DNA FID counter: counter-screen for HCV NS3 helicase inhibitors: DNA intercalator displacement | AID 1845 | inhibition, % at 7.9 µM | DNA fluorescent intercalator displacement, fluorescence | actives 0.17% (n = 290,000); in the data active = inhibition above about 37%;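 also: higher means more ethidium bromide displaced from hairpin DNA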
EBNA-1 inhibitor: blocks EBNA-1 binding to DNA; AID 1950; EBNA-1 DNA binding, fluorescence polarization; inhibition, % at 14.8 µM; actives 0.34% (n = 300,000); in the data active = inhibition above about 28%
HCV NS3 hel inh: inhibitors of Hepatitis C virus NS3 helicase. NS3 helicase DNA unwinding, Cy5 molecular beacon fluorescence. inhibition, % at 10.9 µM. actives 0.56% (n = 290,000). AID 1800;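 active = inhibition above the mean of all tested compounds plus 3 SD, set per campaign, cut at about 35% in these data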
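Assay system: hepatitis C virus NS3 helicase domain fragment enzyme. Also added: annealed dual-labelled DNA beacon duplex, ATP-started. Timing: 1 h reaction at 25 °C, ATP-initiated. Technique: Cy5 fluorescence at 0 and 60 min, beacon hairpin quenching. Evaluation: % inhibition of unwinding. Replication: one well per compound.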
Numbers stand for hits; i = inactive; nt = no result shown. Sampled rows, rich in hits. Any-hit rate of the full collection: about 3.6%.

SMILES	FGF22 binding	NR3A LBD binder	ZTA DNA inh	DNA FID counter	EBNA-1 inhibitor	HCV NS3 hel inh
CCOC(=O)/C=C(\C)N1N=C(c2ccccc2)CC1c1ccccc1 (stereo unspecified)	43.2	i	i	i	i	i
C[C@@H]1CN([C@@H](C)CO)C(=O)c2cc(NC(=O)c3ccccc3)ccc2O[C@@H](C)CCCCO[C@H]1CN(C)Cc1ccccc1	i	nt	nt	nt	nt	nt
CO[C@@H]1CN(C)C(=O)c2cc(NC(=O)C3CC3)ccc2OC[C@H](C)N(C(C)=O)C[C@H]1C	i	nt	nt	nt	nt	nt
Cc1ccc(NCSc2ccc(Cl)cc2)cc1	i	i	nt	nt	nt	nt
O=C1C(=O)N(Cc2cccnc2)C(c2cccc(O)c2)/C1=C(\O)c1ccc2c(c1)OCCO2 (stereo unspecified)	i	i	i	i	i	i
Cc1[nH]c(=O)[nH]c(=O)c1NC(=O)c1ccc(OC(C)C)cc1	i	i	i	i	i	i
Cc1ccc(OCC(=O)N2CCCCC2)c(Br)c1	nt	17	i	i	i	i
O=C(CNC(c1ccccc1)c1ccccc1)Nc1ccccc1-c1ccccc1	i	17	i	i	i	i
COc1cccc(NC(=O)N(C)C[C@@H]2OCc3cnnn3CCCC(=O)N([C@H](C)CO)C[C@H]2C)c1	i	nt	nt	nt	nt	nt
COc1cc(/C=C2/C(=N)N3C(c4ccccc4)=CSC3=NC2=O)ccc1OCC(=O)O	i	i	i	i	i	i
O=C(C[C@@H]1C=C[C@@H](NS(=O)(=O)c2ccc(F)cc2)[C@@H](CO)O1)N1CCC(Cc2ccccc2)CC1	i	nt	nt	nt	nt	nt
Cc1nc(Nc2cccc(F)c2)c2oc3ccccc3c2n1	i	28	i	i	i	i
CCCc1ccc(-c2cc(NC(=O)CSc3n[nH]c(N)n3)n(-c3ccccc3)n2)cc1	nt	18	i	i	i	i
CO[C@H]1CN(C)C(=O)c2ccc(NC(C)=O)cc2OC[C@@H](C)N(CC2CCCCC2)C[C@@H]1C	i	nt	nt	nt	nt	nt
Cn1ncc(N=Cc2ccc([N+](=O)[O-])cc2)c1C(=O)Nc1ccccc1	i	14	i	i	i	i
O=C(NC(=S)Nc1nc(-c2ccc([N+](=O)[O-])cc2)cs1)c1ccco1	i	20	i	i	i	i
COc1ccc(Br)cc1/C=C/C(=O)NCC(=O)O	44	i	i	i	i	i
CC(C)CN1CCN(CCCOC(=O)Nc2cccc3ccccc23)CC1C (stereo unspecified)	44.2	i	nt	nt	nt	nt
COc1ccc2c3c(n(C)c2c1)[C@@H](CO)N(Cc1ccc2c(c1)OCO2)CC31CN(C(=O)c2ccc3c(c2)OCO3)C1	i	nt	nt	nt	nt	nt
Cc1ccc(C(=O)C2C(=O)c3ccccc3C2=O)cc1	nt	i	i	i	i	i
Cc1ccc(-n2c(N)c(C#N)c(-c3ccc(Cl)cc3)c(C#N)c2=O)cc1	nt	20	i	i	i	i
C#CCOCCOCCOCCNc1nc(N2CCN(C(=O)[C@H](Cc3ccc(O)cc3)n3cc([C@@H](N)CC(C)C)nn3)CC2)nc(N2CCN(C(=O)[C@H](Cc3cc4ccccc4[nH]3)n3cc([C@@H](N)CC(C)C)nn3)CC2)n1	i	i	i	37	i	i
O=C1CC(C(=O)Nc2cccc(F)c2)n2ncnc2N1 (stereo unspecified)	43.0	i	i	i	i	i
O=C(CNc1ccc(F)cc1Cl)Nc1cccc(S(=O)(=O)N2CCCCC2)c1	i	13	i	nt	nt	nt
Cc1nn(C)c(C)c1/C=N/NC(=O)C(C)(C)Oc1ccc(Cl)cc1	i	i	i	i	i	i
O=c1[nH]c(C2CCN(S(=O)(=O)c3cccc(C(F)(F)F)c3)CC2)nc2c1nnn2Cc1cccc(F)c1	i	16	i	i	i	i
CO[C@H]1CN(C)C(=O)c2cc(NC(=O)C3CCC3)ccc2OC[C@H](C)N(Cc2cccnc2)C[C@H]1C	i	nt	nt	nt	nt	nt
C[C@@H]1CN([C@@H](C)CO)C(=O)c2cc(NC(=O)CCC(F)(F)F)ccc2O[C@@H](C)CCCCO[C@@H]1CN(C)C(=O)c1ccncc1	i	nt	nt	nt	nt	nt

Source: PubChem
